Measured values from ChEMBL document CHEMBL1140207, “A small molecule inhibitor, 1,2,4,5-benzenetetraamine tetrahydrochloride, targeting the y397 site of focal adhesion kinase decreases tumor growth” (J Med Chem, 2008).
Activity calls are given as the source filed them. No cut-off for these calls is given here.

Key:
BT-474 [1] = test: Effect on human BT474 cell survival assessed as cell detachment at 50 uM after 24 hrs by hemocytometer; type: functional
How it was run: (§1)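 BT474 cells treated at a range of doses; detached cells counted on a hemacytometer; means ± standard errors of three independent experiments, versus untreated cells.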

BT-474 [2] = test: Inhibition of human BT474 cells adhesion on collagen coated plates at 100 uM after 3 hrs by crystal violet staining
[3] = target: Focal adhesion kinase 1 (Homo sapiens) (UniProt Q05397); test: Inhibition of FAK-Y397 phosphorylation in human BT474 cells at 100 uM by Western blotting; type: cell-based; conditions: BT-474, TDE = time-dependent effect
Sequence of Focal adhesion kinase 1 (Homo sapiens) (Q05397 2-1052 limits assumed): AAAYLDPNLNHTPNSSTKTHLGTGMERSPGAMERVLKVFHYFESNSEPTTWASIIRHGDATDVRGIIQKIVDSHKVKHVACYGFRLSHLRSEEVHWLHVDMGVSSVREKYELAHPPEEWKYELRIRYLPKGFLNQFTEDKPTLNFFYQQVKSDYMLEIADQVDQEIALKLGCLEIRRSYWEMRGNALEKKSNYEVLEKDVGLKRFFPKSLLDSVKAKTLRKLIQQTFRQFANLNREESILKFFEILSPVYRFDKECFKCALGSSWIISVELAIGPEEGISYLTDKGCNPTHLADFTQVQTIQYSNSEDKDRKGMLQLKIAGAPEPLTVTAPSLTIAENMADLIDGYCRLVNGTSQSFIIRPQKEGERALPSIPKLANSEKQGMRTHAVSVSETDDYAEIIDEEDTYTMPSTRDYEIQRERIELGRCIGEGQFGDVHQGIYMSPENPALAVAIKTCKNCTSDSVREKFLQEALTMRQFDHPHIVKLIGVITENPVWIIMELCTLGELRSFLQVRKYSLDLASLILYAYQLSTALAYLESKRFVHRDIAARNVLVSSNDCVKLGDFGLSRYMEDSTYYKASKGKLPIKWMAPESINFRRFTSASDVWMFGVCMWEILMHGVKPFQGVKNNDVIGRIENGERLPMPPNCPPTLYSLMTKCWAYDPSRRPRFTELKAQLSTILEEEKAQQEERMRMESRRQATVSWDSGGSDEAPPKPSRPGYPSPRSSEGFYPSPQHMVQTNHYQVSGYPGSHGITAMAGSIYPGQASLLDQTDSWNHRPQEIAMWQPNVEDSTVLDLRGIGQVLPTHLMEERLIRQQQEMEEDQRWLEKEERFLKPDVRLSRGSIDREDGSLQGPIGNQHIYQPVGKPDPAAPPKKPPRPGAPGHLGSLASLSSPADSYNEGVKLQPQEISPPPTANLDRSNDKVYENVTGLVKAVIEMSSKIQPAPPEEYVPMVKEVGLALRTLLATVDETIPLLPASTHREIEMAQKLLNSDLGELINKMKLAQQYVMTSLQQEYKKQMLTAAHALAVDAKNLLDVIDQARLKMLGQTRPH
How it was run: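 BT474 cells given 100 μM for 1–24 h; Y397-FAK and total FAK normalized to β-actin by densitometry, expressed relative to untreated; three independent experiments, mean ± SE.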

[4] = target: Focal adhesion kinase 1 (Homo sapiens) (UniProt Q05397); test: Inhibition of total FAK phosphorylation in human BT474 cells at 100 uM by Western blotting; type: cell-based; conditions: BT-474, TDE = time-dependent effect
How it was run: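 BT474 lysates immunoprecipitated with FAK antibody, blotted with phosphotyrosine antibody, then stripped and reprobed for FAK.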

BT-474 [5] = test: Induction of apoptosis in human BT474 cells at 20 uM after 24 hrs by […] staining; type: functional
How it was run: (§2)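 BT474 cells treated 24 h at various doses; apoptotic nuclei scored by Hoechst staining; means ± SD of four independent experiments versus untreated cells.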

BT-474 [6] = test: Induction of apoptosis in human BT474 cells assessed as presence of apoptotic nuclei at 20 uM after 24 hrs by […] staining; type: functional, cell-based; how it was run: as §2
BT-474 [7] = test: Effect on human BT474 cell survival assessed as cell detachment at 10 uM after 24 hrs by hemocytometer; type: functional; how it was run: as §1
BT-474 [8] = test: Induction of apoptosis in human BT474 cells at 10 uM after 24 hrs by […] staining; type: functional; how it was run: as §2
BT-474 [9] = test: Induction of apoptosis in human BT474 cells assessed as cleavage of 89 kDa PARP at 1 uM after 24 hrs by Western blotting; type: functional, cell-based
How it was run: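 BT474 cells treated at various doses; lysates immunoblotted with PARP antibody, scoring cleaved 89 kDa fragment.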

C8161 = test: Cytotoxicity against human C8161 cells assessed as decrease in cell viability at 100 uM after 24 hrs by MTT assay; type: functional, cell-based
How it was run: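 Cells from breast cancer and melanoma lines were exposed to compound for 24 h and viability was read by MTT assay. A reference FAK inhibitor served as the control.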

| SMILES | Activity (BT-474 [1]) | Activity (BT-474 [2]) | Activity [3] | Activity [4] | Activity (BT-474 [5]) | Activity (BT-474 [6]) | Activity (BT-474 [7]) | Activity (BT-474 [8]) | Activity (BT-474 [9]) | Activity (C8161) |
| --- | --- | --- | --- | --- | --- | --- | --- | --- | --- | --- |
| CNC(=O)c1ccccc1Nc1nc(Nc2ccc(N3CCOCC3)cc2OC)ncc1Cl | >80% | Active | tde | tde | 69% | Active | 30% | 35% | Active | – |
| O=S1(=O)N2CN3CCN(C2)CN1C3 | – | – | – | – | – | – | – | – | – | Active |
